Data published in ChEMBL document CHEMBL2311304, “Design, synthesis and in vitro and in vivo antitumor activities of novel bivalent β-carbolines” (Eur J Med Chem, 2013).

Key:
KB = test: Cytotoxicity against human epidermoid carcinoma of the nasopharynx KB cells assessed as reduction in optical density by MTT assay; format: functional, cell-based
Method in brief: (§1)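 Cells were cultured in RPMI-1640 with 10% (v/v) fetal calf serum, 100 µg ml-1 penicillin and 100 µg ml-1 streptomycin at 37 °C in humidified 5% CO2. Compounds were dissolved in DMSO, with final DMSO at 2% (v/v) or lower. MTT staining was used, with three replicate wells per point. IC50 is the concentration giving a 50% drop in optical density versus untreated cells.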

769-P = test: Cytotoxicity against human renal carcinoma 769-P cells assessed as reduction in optical density by MTT assay; format: functional, cell-based; method in brief: as §1
SK-OV-3 = test: Cytotoxicity against human ovary adenocarcinoma SKOV3 cells assessed as reduction in optical density by MTT assay; format: functional, cell-based; details: SK-OV-3, Female gonad; method in brief: as §1
A-375 = test: Cytotoxicity against human malignant melanoma A375 cells assessed as reduction in optical density by MTT assay; format: functional, cell-based; method in brief: as §1
BGC-823 = test: Cytotoxicity against human gastric carcinoma BGC823 cells assessed as reduction in optical density by MTT assay; format: functional, cell-based; method in brief: as §1
[1] = Antitumor activity in mouse Lewis lung cancer cells inoculated mouse assessed as tumor inhibition rate at one fifth of LD50 concentration once a day for consecutive 7 days by ip; format: functional, Cancer cell lines; set-up: scale not given: the % may be the effect or the level left
Method in brief: (§2)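 Each tumour line was first grown in mice for 7 days, then harvested. Viable cells (2 × 10^6 per mouse) were injected s.c. into the armpit. Dosing began 24 h later: i.p., about one fifth of LD50, daily for 7 days, 10 female mice per group. […] Body weight was recorded every 3 days. Tumours were excised and weighed on day 21 to give inhibition rate.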

CT26 = test: Antitumor activity in mouse CT26 colon cancer cells inoculated mouse assessed as tumor inhibition rate at one fifth of LD50 concentration once a day for consecutive 7 days by ip; format: functional; set-up: scale not given: the % may be the effect or the level left; method in brief: as §2
Mus musculus [2] = test: Neurotoxicity in C57BL/6 mouse at 1 to 500 mg/kg, ip for 14 days; format: toxicity, organism-based; set-up: dose 1-500 mg/kg, route intraperitoneal; details: in vivo, 336 h
Method in brief: (§3)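 Healthy C57BL/6 mice (9–12 weeks, 18–22 g) were fasted overnight with free access to water. Each received a single i.p. dose of 1.0–500 mg kg-1 in 0.5% CMC-Na, 10 mice per group (5 male, 5 female). Mice were watched continuously for 2 h, intermittently to 24 h, then occasionally to 14 days for tremor, twitch, jumping and supination. At day 14 they were killed and heart, liver and kidneys were examined macroscopically.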

Mus musculus [3] = test: Toxicity in C57BL/6 mouse assessed as heart damage at 1 to 500 mg/kg, ip for 14 days; format: organism-based; set-up: dose 1-500 mg/kg, route intraperitoneal; details: in vivo, 336 h; method in brief: as §3
Mus musculus [4] = test: Toxicity in C57BL/6 mouse assessed as maximum weight loss at 40 mg/kg, ip; format: organism-based; set-up: dose 40 mg/kg, route intraperitoneal; details: in vivo
Method in brief: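 Tumor-bearing mice, 10 females per group, were inoculated s.c. in the armpit with 2 × 10^6 viable tumor cells. Compound was given i.p. once daily for 7 consecutive days, starting 24 h after inoculation. […] Body weight was recorded every 3 days until sacrifice on day 21.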

Mus musculus [5] = test: Toxicity in C57BL/6 mouse assessed as kidney damage at 1 to 500 mg/kg, ip for 14 days; format: organism-based; set-up: dose 1-500 mg/kg, route intraperitoneal; details: in vivo, 336 h; method in brief: as §3
Mus musculus [6] = test: Toxicity in C57BL/6 mouse assessed as liver damage at 1 to 500 mg/kg, ip for 14 days; format: organism-based; set-up: dose 1-500 mg/kg, route intraperitoneal; details: in vivo, 336 h; method in brief: as §3

| Structure (SMILES) | IC50 (KB) | IC50 (769-P) | IC50 (SK-OV-3) | IC50 (A-375) | IC50 (BGC-823) | Activity [1] | Activity (CT26) | Activity (Mus musculus [2]) | Activity (Mus musculus [3]) | Activity (Mus musculus [4]) | Activity (Mus musculus [5]) | Activity (Mus musculus [6]) |
| --- | --- | --- | --- | --- | --- | --- | --- | --- | --- | --- | --- | --- |
| Cc1nccc2c3ccc(OC(C)C)cc3n(CCCCCCCCCn3c4cc(OC(C)C)ccc4c4ccnc(C)c43)c12 | 112 µM | 40 µM | 101 µM | 43.3 µM | > 200 µM |  |  |  |  |  |  |  |
| Cc1nccc2c3ccccc3n(CCCCCCCCCn3c4ccccc4c4ccnc(C)c43)c12 | > 200 µM | > 200 µM | 61.9 µM | 57.2 µM | > 200 µM |  |  |  |  |  |  |  |
| CCOC(=O)c1cc2c3ccccc3n(CCCCCCn3c4ccccc4c4cc(C(=O)OCC)nc(-c5cccnc5)c43)c2c(-c2cccnc2)n1 | > 200 µM | > 200 µM | 68.3 µM | > 200 µM | > 200 µM |  |  |  |  |  |  |  |
| COc1ccc2c3ccnc(C)c3n(CCCCCCCCn3c4cc(OC)ccc4c4ccnc(C)c43)c2c1 | 2.8 µM | 65.6 µM | 7.1 µM | 6.2 µM | 75.7 µM |  |  |  |  |  |  |  |
| CCOC(=O)c1cc2c3ccccc3n(CCCCCCn3c4ccccc4c4cc(C(=O)OCC)nc(-c5cc(OC)c(OC)c(OC)c5)c43)c2c(-c2cc(OC)c(OC)c(OC)c2)n1 | > 200 µM | > 200 µM | > 200 µM | > 200 µM | > 200 µM |  |  |  |  |  |  |  |
| c1ccc2c(c1)c1ccnc(-c3ccsc3)c1n2CCCCCCCCn1c2ccccc2c2ccnc(-c3ccsc3)c21 | > 200 µM | > 200 µM | > 200 µM | 32.1 µM | > 200 µM |  |  |  |  |  |  |  |
| Cc1nccc2c3cc(Br)ccc3n(CCCCCn3c4ccc(Br)cc4c4ccnc(C)c43)c12 | > 200 µM | 4.3 µM | > 200 µM | > 200 µM | > 200 µM |  |  |  |  |  |  |  |
| Brc1ccc2c(c1)c1ccncc1n2CCCCn1c2ccc(Br)cc2c2ccncc21 | > 200 µM | 3.1 µM | 8.9 µM | > 200 µM | > 200 µM |  |  |  |  |  |  |  |
| Cc1nccc2c3ccccc3n(CCCCCCCCn3c4ccccc4c4ccnc(C)c43)c12 | > 200 µM | > 200 µM | > 200 µM | > 200 µM | > 200 µM |  |  |  |  |  |  |  |
| Cc1nccc2c3ccccc3n(CCCCCn3c4ccccc4c4ccnc(C)c43)c12 | > 200 µM | > 200 µM | 18.8 µM | > 200 µM | > 200 µM |  |  |  |  |  |  |  |
| CC(C)c1nccc2c3ccccc3n(CCCCCCn3c4ccccc4c4ccnc(C(C)C)c43)c12 | > 200 µM | 18.5 µM | 31.8 µM | 53.5 µM | > 200 µM |  |  |  |  |  |  |  |
| Cc1nccc2c3cc(Br)ccc3n(CCCCCCn3c4ccc(Br)cc4c4ccnc(C)c43)c12 | > 200 µM | > 200 µM | 63.4 µM | > 200 µM | > 200 µM |  |  |  |  |  |  |  |
| CCOC(=O)c1cc2c3ccccc3n(CCCCCCn3c4ccccc4c4cc(C(=O)OCC)nc(C)c43)c2c(C)n1 | > 200 µM | > 200 µM | > 200 µM | > 200 µM | > 200 µM |  |  |  |  |  |  |  |
| COc1cc(-c2nccc3c4ccccc4n(CCCCCCCn4c5ccccc5c5ccnc(-c6cc(OC)c(OC)c(OC)c6)c54)c23)cc(OC)c1OC | 7.6 µM | 3.3 µM | > 200 µM | 4 µM | > 200 µM |  |  |  |  |  |  |  |
| Cc1nccc2c3ccccc3n(CCCCCCn3c4ccccc4c4ccnc(C)c43)c12 | 87.9 µM | 149 µM | 16.9 µM | 38 µM | 134 µM | 42.1% | 39.6% | Non-toxic | Non-toxic | 5.1% | Non-toxic | Non-toxic |
| CCOC(=O)c1cc2c3ccccc3n(CCCCCn3c4ccccc4c4cc(C(=O)OCC)nc(-c5cccnc5)c43)c2c(-c2cccnc2)n1 | 15.7 µM | 132 µM | > 200 µM | 13 µM | 24.1 µM |  |  |  |  |  |  |  |
| Brc1cccc2c3ccncc3n(CCCCCCn3c4cnccc4c4cccc(Br)c43)c12 | > 200 µM | > 200 µM | > 200 µM | > 200 µM | > 200 µM |  |  |  |  |  |  |  |
